Data from ChEMBL document CHEMBL4837211, “Adamantane derivatives as potential inhibitors of p37 major envelope protein and poxvirus reproduction. Design, synthesis and antiviral activity” (Eur J Med Chem, 2021).

How the values were obtained:
Vero = test: (§1) Cytotoxicity against African green monkey Vero cells assessed as reduction in cell viability by neutral red dye based colorimetric analysis; conditions: chlorocebus sabaeus, vero
How it was run: (§2)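 Vero monolayers are grown in DMEM with 5% FBS, gentamicin and amphotericin B, and assayed in the same medium with 2% serum. Each compound is tested as 8 three-fold dilutions, starting at 1, 10 or 100 µg/ml, added before 1000 pfu/well virus. After 4 days, neutral red is added for 1.5 h, cells are washed and lysed, and OD is read. CC50 and IC50 are derived from OD values.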

[1] = tested on: p37 (Vaccinia virus Copenhagen); test: Selectivity index, ratio of CC50 for African green monkey Vero cells to IC50 for inhibition of p37 in Vaccinia virus Copenhagen infected in African green monkey Vero cells; assay type: toxicity; conditions: read-out: Ratio CC50/IC50
[2] = tested on: p37 (Cowpox virus Grishak); test: Selectivity index, ratio of CC50 for African green monkey Vero cells to IC50 for inhibition of p37 in Cowpox virus Grishak infected in African green monkey Vero cells; assay type: toxicity; conditions: read-out: Ratio CC50/IC50
cells [3] = assay type: cell-based; conditions: Cowpox virus, Vero, 96 h
[4] = tested on: p37 (Ectromelia virus K1); test: Selectivity index, ratio of CC50 for African green monkey Vero cells to IC50 for inhibition of p37 in Ectromelia virus K1 infected in African green monkey Vero cells; assay type: toxicity; conditions: read-out: Ratio CC50/IC50
cells [5] = assay type: cell-based; conditions: Ectromelia virus, Vero, 96 h
[6] = as §1; conditions: chlorocebus sabaeus, Vero cells; how it was run: as §2

Compound	CC50 (Vero) [µM]	selectivity ratio [1]	selectivity ratio [2]	IC50 (cells [3]) [µM]	selectivity ratio [4]	IC50 (cells [5]) [µM]	CC50 [6] [µM]
CC12CC3CC(C)(C1)CC(NC(=O)c1ccc(C(F)(F)F)cc1)(C3)C2	20.5						
O=C(NNC(=O)C12CC3CC(CC(C3)C1)C2)c1ccc(C(F)(F)F)cc1		> 255	> 57	4.77	> 273	1	> 273
O=C(NNC1C2CC3CC1CC(Cl)(C3)C2)c1ccc(C(F)(F)F)cc1 (stereo not drawn)		61	20.7	10.4	27.5	7.8	~215
O=C(NNC12CC3CC(CC(C3)C1)C2)c1ccc(C(F)(F)F)cc1							2.8
C/C(=N\NC(=O)c1ccc(C(F)(F)F)cc1)C12CC3CC(CC(C3)C1)C2	> 274	> 26	> 23	11.9	> 25	10.9	
CC12CC3CC(C1)CC(NC(=O)c1ccc(C(F)(F)F)cc1)(C3)C2	> 296	> 33	> 19	15.6	> 72	4.1	
O=C(NNC1C2CC3CC(C2)CC1C3)c1ccc(C(F)(F)F)cc1 (stereo not drawn)		> 103	> 72	4.06	> 118	2.5	> 296
O=C(NCC12CC3CC(CC(C3)C1)C2)c1ccc(Br)cc1	238	28			136	1.75	
O=C(NC12CC3CC(CC(C3)C1)C2)c1ccc(C(F)(F)F)cc1	> 309	> 2320	> 333	0.928	> 628	0.492	
CCC12CC3CC(C1)CC(C(=O)NNC(=O)c1ccc(C(F)(F)F)cc1)(C3)C2		3.75					47
O=C(NC1C2CC3CC(C2)CC1C3)c1ccc(Br)cc1 (stereo not drawn)	> 299	> 98	> 26.5	11.3	> 61	4.9	
O=C(NNC(=O)c1ccc(C(F)(F)F)cc1)NC12CC3CC(CC(C3)C1)C2	94.3	2.6					
O=C(NC1C2CC3CC(C2)CC1C3)c1ccc(C(F)(F)F)cc1 (stereo not drawn)	> 309	> 1430	> 321	0.96	> 543	0.569	
O=C(NCC12CC3CC(CC(C3)C1)C2)c1ccc(C(F)(F)F)cc1	> 296	> 1100	> 239	1.24			
CCC12CC3CC(C1)CC(NNC(=O)c1ccc(C(F)(F)F)cc1)(C3)C2		1.5					2.5
CC12CC3CC(C)(C1)CC(C(=O)NNC(=O)c1ccc(C(F)(F)F)cc1)(C3)C2		> 8.2					> 254
O=C(NN=C1C2CC3CC(C2)CC1C3)c1ccc(C(F)(F)F)cc1		> 1.5					> 297
CN(C(=O)c1ccc(C(F)(F)F)cc1)C12CC3CC(CC(C3)C1)C2	> 296	> 61	> 9	32.9	> 48	6.17	
CCC12CC3CC(C1)CC(NC(=O)c1ccc(C(F)(F)F)cc1)(C3)C2	> 280	> 68	> 25	11.1	> 25	11.1	
CC(NNC(=O)c1ccc(C(F)(F)F)cc1)C12CC3CC(CC(C3)C1)C2 (racemic)		27					14
O=C(NN1C(=O)[C@@H]2[C@@H]3C=C[C@@H]([C@H]4C[C@@H]34)[C@@H]2C1=O)c1ccc(C(F)(F)F)cc1 [TECOVIRIMAT]	> 266	> 100000	> 50000	0.00532	> 33000	0.00806	
